ChEMBL document CHEMBL1121917, “Structure--activity relationships in a broad-spectrum anthelmintic series. Acid chloride phenylhydrazones. 1. Aryl substitutions and chloride variations” (1981)

Experiments:
Canis familiaris [1] = species: Canis familiaris; assay: percent reduction in Ancylostoma eggs per gram, after oral treatment of 150 mg/dog dose of compound in a single treatment; assay type: functional, Canis lupus familiaris, Egg
Ovis aries [2] = assay: Percent reduction in Ostertagia eggs per gram, after treatment with 100 mg/kg dose of compound perorally in sheep; assay type: functional, Egg; conditions: route oral
Procedure, shortened: (§1)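 Naturally parasitized lambs were dosed orally at the stated mg/kg. Dosing was either as a suspension of finely ground compound by stomach tube, or as ground compound weighed into gelatin capsules and given by balling gun. Activity was scored by the clinical test method: the decrease in posttreatment helminth eggs per gram.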

Ovis aries [3] = assay: Percent reduction in Cooperia eggs per gram, after treatment with 400 mg/kg dose of compound perorally in sheep; assay type: functional, Egg; conditions: route oral
Procedure, shortened: (§2)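 Naturally parasitized lambs received compound orally, either as the aqueous suspension by stomach tube or as finely ground powder in gelatin capsules by balling gun. Activity was judged by the clinical test method, as a significant decrease in posttreatment helminth egg counts.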

Canis familiaris [4] = species: Canis familiaris; assay: percent reduction in Ancylostoma eggs per gram, after oral treatment of 100 mg/dog dose of compound in a single treatment; assay type: functional, Canis lupus familiaris, Egg
Procedure, shortened: (§3)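 Dogs naturally infected with Toxascaris leonina were experimentally infected with mixed Ancylostoma caninum and Uncinaria stenocephala larvae. Finely ground compound was given orally in gelatin capsules. Three egg count determinations were made before and three after treatment in each experiment.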

Ovis aries [5] = assay: Percent reduction in Nematodirus eggs per gram, after treatment with 400 mg/kg dose of compound perorally in sheep; assay type: functional, Egg; conditions: route oral; procedure, shortened: as §1
Ovis aries [6] = assay: Percent reduction in Strongyloides eggs per gram, after treatment with 100 mg/kg dose of compound perorally in sheep; assay type: functional, Egg; conditions: route oral
Procedure, shortened: (§4)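 Naturally parasitized lambs, dosed orally either with a suspension by stomach tube or with finely ground compound in gelatin capsules by balling gun. Activity was scored by the clinical test method, meaning a significant fall in helminth egg counts after treatment.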

Ovis aries [7] = assay: Percent reduction in Ostertagia eggs per gram, after treatment with 400 mg/kg dose of compound perorally in sheep; assay type: functional, Egg; conditions: route oral; procedure, shortened: as §4
Ovis aries [8] = assay: Percent reduction in Trichostrongylus eggs per gram, after treatment with 400 mg/kg dose of compound perorally in sheep; assay type: functional, Egg; conditions: route oral; procedure, shortened: as §4
Ovis aries [9] = assay: Percent reduction in Haemonchus eggs per gram, after treatment with 100 mg/kg dose of compound perorally in sheep; assay type: functional, Egg; conditions: route oral; procedure, shortened: as §2
Ovis aries [10] = assay: Percent reduction in Nematodirus eggs per gram, after treatment with 100 mg/kg dose of compound perorally in sheep; assay type: functional, Egg; conditions: route oral; procedure, shortened: as §1
Canis familiaris [11] = species: Canis familiaris; assay: percent reduction in Ancylostoma eggs per gram, after oral treatment of 50 mg/dog dose of compound in a single treatment; assay type: functional, Canis lupus familiaris, Egg
Ovis aries [12] = assay: Percent reduction in Haemonchus eggs per gram, after treatment with 400 mg/kg dose of compound perorally in sheep; assay type: functional, Egg; conditions: route oral; procedure, shortened: as §1
Ovis aries [13] = assay: Percent reduction in Trichostrongylus eggs per gram, after treatment with 100 mg/kg dose of compound perorally in sheep; assay type: functional, Egg; conditions: route oral; procedure, shortened: as §4
Canis familiaris [14] = species: Canis familiaris; assay: percent reduction in Toxascaris eggs per gram, after oral treatment of 50 mg/dog dose of compound in a single treatment; assay type: functional, Canis lupus familiaris, Egg; procedure, shortened: as §3
Ovis aries [15] = assay: Percent reduction in Ostertagia eggs per gram, after treatment with 300 mg/kg dose of compound perorally in sheep; assay type: functional, Egg; conditions: route oral; procedure, shortened: as §4
Canis familiaris [16] = species: Canis familiaris; assay: percent reduction in Uncinaria eggs per gram, after oral treatment of 50 mg/dog dose of compound in a single treatment; assay type: functional, Canis lupus familiaris, Egg; procedure, shortened: as §3
Ovis aries [17] = assay: Percent reduction in Trichuris eggs per gram, after treatment with 400 mg/kg dose of compound perorally in sheep; assay type: functional, Egg; conditions: route oral; procedure, shortened: as §4
Ovis aries [18] = assay: Percent reduction in Haemonchus eggs per gram, after treatment with 300 mg/kg dose of compound perorally in sheep; assay type: functional, Egg; conditions: route oral; procedure, shortened: as §1
Canis familiaris [19] = species: Canis familiaris; assay: percent reduction in Uncinaria eggs per gram, after oral treatment of 150 mg/dog dose of compound in a single treatment; assay type: functional, Canis lupus familiaris, Egg
Canis familiaris [20] = species: Canis familiaris; assay: percent reduction in Toxascaris eggs per gram, after oral treatment of 150 mg/dog dose of compound in a single treatment; assay type: functional, Canis lupus familiaris, Egg
Mus musculus [21] = species: Mus musculus; assay: Percent clearance of Syphacaia obvelata from mouse after oral treatment of 1.87 mg/mouse/day; assay type: functional
Procedure, shortened: (§5)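 Mice naturally carrying Syphacia obvelata were experimentally infected with Nematospiroides dubius and Hymenolepis nana, then grouped after a 2-week prepatency. Finely ground compound was suspended in aqueous 0.10% carboxymethylcellulose, 0.04% polysorbate 80 and 0.0042% polyparaben, and 0.1 mL was given orally by cannula once daily for 4 days to five mice. Necropsy followed 2 days later, scoring presence or absence of each parasite. Control clearance was subtracted from the treated clearance.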

Canis familiaris [22] = species: Canis familiaris; assay: percent reduction in Uncinaria eggs per gram, after oral treatment of 100 mg/dog dose of compound in a single treatment; assay type: functional, Canis lupus familiaris, Egg
Ovis aries [23] = assay: Percent reduction in Oesophagostomum eggs per gram, after treatment with 100 mg/kg dose of compound perorally in sheep; assay type: functional, Egg; conditions: route oral; procedure, shortened: as §1
Ovis aries [24] = assay: Percent reduction in Strongyloides eggs per gram, after treatment with 400 mg/kg dose of compound perorally in sheep; assay type: functional, Egg; conditions: route oral; procedure, shortened: as §4
Ovis aries [25] = assay: Percent reduction in Oesophagostomum eggs per gram, after treatment with 400 mg/kg dose of compound perorally in sheep; assay type: functional, Egg; conditions: route oral; procedure, shortened: as §1
Ovis aries [26] = assay: Percent reduction in Trichuris eggs per gram, after treatment with 300 mg/kg dose of compound perorally in sheep; assay type: functional, Egg; conditions: route oral
Ovis aries [27] = assay: Percent reduction in Strongyloides eggs per gram, after treatment with 300 mg/kg dose of compound perorally in sheep; assay type: functional, Egg; conditions: route oral; procedure, shortened: as §4
Mus musculus [28] = species: Mus musculus; assay: Percent clearance of Nematospiroides dubius from mouse after oral treatment of 1.875 mg/mouse/day; assay type: functional; procedure, shortened: as §5
Ovis aries [29] = assay: Percent reduction in Trichuris eggs per gram, after treatment with 100 mg/kg dose of compound perorally in sheep; assay type: functional, Egg; conditions: route oral; procedure, shortened: as §4
Ovis aries [30] = assay: Percent reduction in Nematodirus eggs per gram, after treatment with 300 mg/kg dose of compound perorally in sheep; assay type: functional, Egg; conditions: route oral; procedure, shortened: as §1
Ovis aries [31] = assay: Percent reduction in Trichostrongylus eggs per gram, after treatment with 300 mg/kg dose of compound perorally in sheep; assay type: functional, Egg; conditions: route oral
Ovis aries [32] = assay: Percent reduction in Moniezia eggs per gram, after treatment with 400 mg/kg dose of compound perorally in sheep; assay type: functional, Egg; conditions: route oral; procedure, shortened: as §1

CSc1ccc(/C(Cl)=N/Nc2ccccc2)cc1 was tested. Which Reduction (Canis familiaris [1]) did it give?
Its Reduction is 84%.

What about the Reduction (Ovis aries [2]) of the same molecule?
The Reduction was 98%.

What about the Reduction (Ovis aries [3]) of the same molecule?
Its Reduction is 100%.

What about the Reduction (Canis familiaris [4]) of the same molecule?
Its Reduction is 94%.

And the Reduction (Ovis aries [5])?
The Reduction was 100%.

What about the Reduction (Ovis aries [6]) of the same molecule?
The Reduction was 100%.

And the Reduction (Ovis aries [7])?
The Reduction was 100%.

What about the Reduction (Ovis aries [8]) of the same molecule?
The Reduction was 100%.

What about the Reduction (Ovis aries [9]) of the same molecule?
Its Reduction is 98%.

And the Reduction (Ovis aries [10])?
Its Reduction is 100%.

What about the Reduction (Canis familiaris [11]) of the same molecule?
The Reduction was 91%.

What about the Reduction (Ovis aries [12]) of the same molecule?
The Reduction was 100%.

And the Reduction (Ovis aries [13])?
The Reduction was 98%.

What about the Reduction (Canis familiaris [14]) of the same molecule?
Its Reduction is 69%.

What about the Reduction (Ovis aries [15]) of the same molecule?
Its Reduction is 100%.

What about the Reduction (Canis familiaris [16]) of the same molecule?
The Reduction was 86%.

And the Reduction (Ovis aries [17])?
Its Reduction is 38%.

And the Reduction (Ovis aries [18])?
The Reduction was 100%.

And the Reduction (Canis familiaris [19])?
The Reduction was 91%.

And the Reduction (Canis familiaris [20])?
Its Reduction is 100%.

And the Parasite_Clearance (Mus musculus [21])?
Its Parasite_Clearance is 100%.

What about the Reduction (Canis familiaris [22]) of the same molecule?
Its Reduction is 99%.

What about the Reduction (Ovis aries [23]) of the same molecule?
Its Reduction is 100%.

What about the Reduction (Ovis aries [24]) of the same molecule?
Its Reduction is 100%.

What about the Reduction (Ovis aries [25]) of the same molecule?
Its Reduction is 100%.

And the Reduction (Ovis aries [26])?
Its Reduction is 73%.

What about the Reduction (Ovis aries [27]) of the same molecule?
Its Reduction is 100%.

What about the Parasite_Clearance (Mus musculus [28]) of the same molecule?
Its Parasite_Clearance is 100%.

And the Reduction (Ovis aries [29])?
Its Reduction is 25%.

What about the Reduction (Ovis aries [30]) of the same molecule?
The Reduction was 100%.

What about the Reduction (Ovis aries [31]) of the same molecule?
The Reduction was 100%.

What about the Reduction (Ovis aries [32]) of the same molecule?
Its Reduction is 100%.
